Data set [1] has as its system Salmonella enterica subsp. enterica serovar Typhimurium. The data set can be described thus: Inhibition of Salmonella typhimurium Serine acetyltransferase expressed in Escherichia coli Tuner(TM) BL21(DE3) cells at 100 uM using acetylCo-A and L-serine as substrate measured every 27 secs for 5 mins by DNTB reagent-based UV-Visible spectrophotometric method relative to control. In a few lines: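 Recombinant StSAT activity followed indirectly with Ellman's reagent: CoASH released from acetyl-CoA plus L-Ser gives TNB, read by absorbance at pH above 7 (ε 14 000 M–1 cm–1) in 96-well format. Compounds at 100 μM, kinetic reads at 27 s intervals, % inhibition taken at 180 s endpoint. Hits at ≥40% retested at 100 μM.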

The nature of data set [2]: Inhibition of Salmonella typhimurium Serine acetyltransferase expressed in Escherichia coli Tuner(TM) BL21(DE3) cells using acetylCo-A and L-serine as substrate measured every 27 secs for 5 mins by DNTB reagent-based UV-Visible spectrophotometric method. Further details: species or system Salmonella enterica subsp. enterica serovar Typhimurium.
Data set [3] relates to Escherichia coli. In words: Antibacterial activity against Escherichia coli ATCC 25922 incubated in LB 20% minimal medium lacking cysteine for 16 to 24 hrs by CLSI-based broth microdilution assay. It is filed as functional. (In general: Broth dilution looks for growth in wells or tubes with falling amounts of substance.)
Data set [4] concerns Escherichia coli. In words: Antibacterial activity against Escherichia coli ATCC 25922 incubated in MHB medium for 16 to 24 hrs by CLSI-based broth microdilution assay. The format is functional.
The test system of data set [5] is Staphylococcus aureus. In words: Antibacterial activity against methicillin-resistant Staphylococcus aureus ATCC 33591 after 12 hrs by resazurin dye based assay. The format is functional. The note with it: ATCC 33591, 12 h. On the technique in general: Resazurin is reduced to fluorescent resorufin, in cell work by metabolically active cells.
For data set [6], the system named is Salmonella enterica subsp. enterica serovar Typhimurium. The data set can be described thus: Inhibition of Salmonella typhimurium Serine acetyltransferase expressed in Escherichia coli Tuner(TM) BL21(DE3) cells at 50 to 200 uM using acetylCo-A and L-serine as substrate measured every 27 secs for 5 mins by DNTB reagent-based UV-Visible spectrophotometric method.

A short description of data set [7]: Solubility of compound at 200 uM. The format is physicochemical.

In brackets after ≈: the same amount, converted by molar mass. Activity calls are given as the source filed them. The calls are words filed in the database; no cut-off is given here.

`O=C(Nc1ncc([N+](=O)[O-])s1)c1csnn1`: the inhibition (commonly how much of the control response was suppressed) in data set [1] came out at 68%. The IC50 (as a rule, the point on the concentration scale where inhibition reaches its midpoint) in data set [2] is 48.6 µM. For the same compound, the minimum inhibitory concentration (MIC) (as a rule, the lowest concentration that inhibits growth of the organism) is 64 µg/mL (≈ 249 µM) in data set [3] and greater than 128 µg/mL in data set [4].
For `COc1cccc(NC(=O)c2cc(-c3ccc(OC)c(S(N)(=O)=O)c3)[nH]n2)c1`, in that order: 75%, 13.6 µM, greater than 128 µg/mL and greater than 128 µg/mL.
In the case of `CC1=C2[C@@H](OC1=O)C(=O)[C@@H]1[C@@](O)(CCC3C(C)(C)CCC[C@]31C)[C@H]2O` (some centres not stated), the MIC in data set [5] amounted to 12.5 µg/mL (≈ 35.9 µM).
Same read-out and setting: next, `CC1(C)CCC[C@]2(C)C1CC[C@]1(O)[C@H](O)C3=C(CO)C(=O)OC3=C[C@H]12` (some centres not stated): 25 µg/mL (≈ 71.7 µM).
Take `COc1cc(NC(=O)c2cc(-c3ccc(OC)c(S(N)(=O)=O)c3)[nH]n2)cc(OC)c1`: the inhibition in data set [1] worked out at 52%. The MIC in data set [3] and in data set [4] was greater than 128 µg/mL in each case. The inhibition result in data set [6] is “Active”. Also, the solubility entry in data set [7] was “Insoluble”.
The compound `Cc1snnc1C(=O)Nc1ncc([N+](=O)[O-])s1` showed an inhibition in data set [1] of 72%. In data set [2], the concentration for half-maximal inhibition (IC50) turned out to be 47.8 µM. Further, the minimal inhibitory concentration (MIC) in data set [3] and in data set [4] was greater than 128 µg/mL in each case.
`COc1ccc(-c2cc(C(=O)NCc3ccccc3)n[nH]2)cc1S(N)(=O)=O` showed an inhibition in data set [1] of 79%. Half-maximal inhibition in data set [2] (IC50) required 52.8 µM. For the same compound, the MIC in data set [3] and in data set [4] was greater than 128 µg/mL in each case.
In data set [1], `C=CCSc1nc2c(c(=O)[nH]1)C(c1ccc(OCC(N)=O)cc1)CC(=O)N2` (configuration not stated) came in with an inhibition of 57%. Inhibition in data set [2] was half-maximal at 84.1 µM (IC50). Besides, the MIC in data set [3] and in data set [4] was greater than 128 µg/mL throughout.

The values above are taken from ChEMBL document CHEMBL4613294, “Inhibition of Nonessential Bacterial Targets: Discovery of a Novel Serine O-Acetyltransferase Inhibitor” (ACS Med Chem Lett, 2020).
